In article PMC2893247 (Journal of natural products, 2008):
“Also recorded” adds a separate entry of the source.

Experiments:
[1] = test system: HIF-1; test: T47D cell-based reporter assay for HIF-1 activity; set-up: species or system human
Procedure, shortened: (§1)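 PC-3 or T47D cells in DMEM/F12 with 10% FCS were transiently transfected with the HIF-1 reporter pHRE3-TK-luc. HIF-1 was induced by hypoxia (1% O2) or 10 μM 1,10-phenanthroline with test compound present. % inhibition = (1 − treated/induced luminescence) × 100. IC50 from concentration-response data, one experiment in triplicate. Potency given as fold change in IC50 relative to a reference analogue.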

[2] = test system: HIF-1; test: PC-3 cell-based reporter assay for HIF-1 activity; set-up: species or system human
Procedure, shortened: as §1

[3] = test system: pGL3-Control construct; test: Luciferase expression from control construct pGL3-Control in T47D cells; assay type: cell-based, human; settings: for IC50: Homo sapiens, T47D, read-out: IC50 on luciferase expression from pGL3-control
Procedure, shortened: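 T47D cells in DMEM/F12 with 10% FCS were transiently transfected with the constitutive pGL3-Control luciferase construct. Cells were treated with test compound and exposed to hypoxia (1% O2). Luciferase read-out as % inhibition = (1 − treated/induced light output) × 100. IC50 taken from concentration-response data, one experiment in triplicate.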

[4] = test system: MDA-MB-231 cells; test: Cell proliferation/viability assay, MDA-MB-231; assay type: cell-based, human; settings: normoxic or hypoxic conditions, data not shown
Procedure, shortened: (§2)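 Cells kept in DMEM/F12 with 10% FCS and antibiotics at 37°C. Plated at 30,000 cells/well and left overnight, then given test compound in serum-free medium. After 30 min, incubated 48 h under normoxia (5% CO2/95% air) or hypoxia (1% O2/5% CO2/94% N2). Viability read by neutral red or by sulforhodamine B (TCA fix, 0.4% dye, Tris extraction, A490 minus A690). Reported as % inhibition versus control.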

[5] = test system: PC-3 cells; test: Cell proliferation/viability assay, PC-3; assay type: cell-based, human; settings: normoxic or hypoxic conditions, data not shown
Procedure, shortened: as §2

[6] = test system: VEGF; test: ELISA assay for secreted VEGF protein in T47D cells; assay type: cell-based, human; settings: 16 h; for effect on hypoxic induction of secreted VEGF protein: hypoxia (1% O2)
Procedure, shortened: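 T47D cells plated at 356,000/well and incubated overnight at 37°C. Test compound added in serum-free DMEM/F12. After 30 min in air, treatment continued 16 h under 1% O2/5% CO2/94% N2 or with 10 μM 1,10-phenanthroline. Secreted VEGF in conditioned medium measured by ELISA and normalised to total lysate protein (BCA assay).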

[7] = test system: HIF-1α protein; test: Western blot for nuclear HIF-1α protein in T47D cells; assay type: cell-based, human; settings: T47D nuclear extract; for effect on induction of HIF-1α protein by hypoxia: 4 h hypoxia (1% O2)
Procedure, shortened: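 T47D cells plated at 10 × 10^6 per 100 mm dish for 16 h. Test compound given 30 min at 37°C, then 10 μM 1,10-phenanthroline or 1% O2 for 4 h. Nuclear extracts (60 μg protein) run on 8% SDS-PAGE and blotted to nitrocellulose. Probed with anti-HIF-1α monoclonal antibody (1:500, 1 h, RT), then HRP anti-mouse (1:30,000, 40 min), with chemiluminescent detection.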

[8] = test system: NADH-ubiquinone oxidoreductase (complex I); test: Respiration of digitonin-permeabilized T47D cells, complex I substrates; assay type: cell-based, human; settings: malate and pyruvate

Which results are given for `COC(=O)[C@]12CCCC(C)(C)[C@@H]1CC[C@@]1(C)[C@@H]3CC=C(C(C)=O)[C@H](C=O)[C@@]3(C)C(=O)C[C@@H]12` [Compound 8, 24-methyl-12,24,25-trioxoscalar-16-en-22-oate]?
reduction in potency of HIF-1 inhibition in comparison to 7 [1]: 5 to 7 fold; reduction in potency of HIF-1 inhibition in comparison to 7 [2]: 11 to 15 fold; IC50 [3]: 23 µM

Which “selectivity towards HIF-1 inhibition relative to suppression of hypoxic T47D cell proliferation/viability” value [1] does the source give for `C/C(=C\CCc1ccoc1)CC/C=C(\C)CCCC1=CC(=O)OC1` [Compound 6, furospongolide] here?
Its value is “more than 10 fold”.

And the “effect on cell proliferation/viability” value [4]?
The value was “Neither 6 nor the 6/6a mixture affected”.

And the “effect on cell proliferation/viability” value [5]?
Its value is “Neither 6 nor the 6/6a mixture affected”.

And the “effect on increase in secreted VEGF protein level caused by 1,10-phenanthroline” value ([6]; 30 μM, 1,10-phenanthroline (10 μM))?
The value was “did not affect”.

And the “effect on hypoxic induction of secreted VEGF protein” value [6]?
The value was “decreased hypoxic induction of secreted VEGF proteins in a concentration-dependent manner; also recorded: inhibits hypoxic induction of HIF-1 target VEGF protein”.

And the “effect on hypoxic induction of secreted VEGF protein” value ([6]; listed as Furospongolide)?
The value was “blocked the induction”.

What about the “effect on induction of HIF-1α protein by 1,10-phenanthroline” value ([7]; 4 h 1,10-phenanthroline 10 μM) of the same molecule?
Its value is “only weakly inhibited”.

And the “effect on induction of HIF-1α protein by hypoxia” value [7]?
The value was “blocked the induction of HIF-1α protein by hypoxia; also recorded: blocks the induction of nuclear HIF-1 α protein accumulation”.

And the “effect on induction of HIF-1α protein by hypoxia” value ([7]; listed as Furospongolide)?
Its value is “inhibiting the hypoxic induction of HIF-1α protein”.

What about the “effect on complex I-mediated mitochondrial respiration” value [8] of the same molecule?
The value was “selectively inhibits mitochondrial complex I-mediated respiration; also recorded: disrupting complex I”.

With `CC(=O)C1=CC[C@H]2[C@]3(C)CC[C@H]4C(C)(C)CCC[C@]4(CO)[C@H]3C[C@H](O)[C@]2(C)[C@H]1C=O` [Compound 7, 22-Hydroxy-24-methyl-12α-hydroxy-24-oxoscalar-16-en-25-al] as the molecule, how does the “effect on luciferase expression from control construct pGL3-Control” value ([3]; Figure 1B, 1D) read?
Its value is “suppressed luciferase expression”.

`C=C(C)[C@H]1Cc2c(ccc3c2O[C@@H]2COc4cc(OC)c(OC)cc4[C@@H]2C3=O)O1` [rotenone, reference compound] was tested. Which “effect on complex I-mediated mitochondrial respiration” value [8] did it give?
The value was “inhibited”.

How did the IC50 [3] turn out when `CC(=O)C1=CC[C@H]2[C@]3(C)CC[C@H]4C(C)(C)CCC[C@]4(CO)[C@H]3CC(=O)[C@]2(C)[C@H]1C=O` [Compound 9, 22-hydroxy-24-methyl-12,24-dioxoscalar-16-en-25-al] was run?
The IC50 was 2.6 µM.
